# Measured values reported in BindingDB's records for doi:10.1016/j.bmcl.2015.12.102 (Reset Therapeutics, 2016).
# pEC50: −log10 of the molar value.
# Molecular target: T1, Period circadian protein homolog 2 (Homo sapiens, UniProt O15055)
# T1 sequence (O15055 whole entry): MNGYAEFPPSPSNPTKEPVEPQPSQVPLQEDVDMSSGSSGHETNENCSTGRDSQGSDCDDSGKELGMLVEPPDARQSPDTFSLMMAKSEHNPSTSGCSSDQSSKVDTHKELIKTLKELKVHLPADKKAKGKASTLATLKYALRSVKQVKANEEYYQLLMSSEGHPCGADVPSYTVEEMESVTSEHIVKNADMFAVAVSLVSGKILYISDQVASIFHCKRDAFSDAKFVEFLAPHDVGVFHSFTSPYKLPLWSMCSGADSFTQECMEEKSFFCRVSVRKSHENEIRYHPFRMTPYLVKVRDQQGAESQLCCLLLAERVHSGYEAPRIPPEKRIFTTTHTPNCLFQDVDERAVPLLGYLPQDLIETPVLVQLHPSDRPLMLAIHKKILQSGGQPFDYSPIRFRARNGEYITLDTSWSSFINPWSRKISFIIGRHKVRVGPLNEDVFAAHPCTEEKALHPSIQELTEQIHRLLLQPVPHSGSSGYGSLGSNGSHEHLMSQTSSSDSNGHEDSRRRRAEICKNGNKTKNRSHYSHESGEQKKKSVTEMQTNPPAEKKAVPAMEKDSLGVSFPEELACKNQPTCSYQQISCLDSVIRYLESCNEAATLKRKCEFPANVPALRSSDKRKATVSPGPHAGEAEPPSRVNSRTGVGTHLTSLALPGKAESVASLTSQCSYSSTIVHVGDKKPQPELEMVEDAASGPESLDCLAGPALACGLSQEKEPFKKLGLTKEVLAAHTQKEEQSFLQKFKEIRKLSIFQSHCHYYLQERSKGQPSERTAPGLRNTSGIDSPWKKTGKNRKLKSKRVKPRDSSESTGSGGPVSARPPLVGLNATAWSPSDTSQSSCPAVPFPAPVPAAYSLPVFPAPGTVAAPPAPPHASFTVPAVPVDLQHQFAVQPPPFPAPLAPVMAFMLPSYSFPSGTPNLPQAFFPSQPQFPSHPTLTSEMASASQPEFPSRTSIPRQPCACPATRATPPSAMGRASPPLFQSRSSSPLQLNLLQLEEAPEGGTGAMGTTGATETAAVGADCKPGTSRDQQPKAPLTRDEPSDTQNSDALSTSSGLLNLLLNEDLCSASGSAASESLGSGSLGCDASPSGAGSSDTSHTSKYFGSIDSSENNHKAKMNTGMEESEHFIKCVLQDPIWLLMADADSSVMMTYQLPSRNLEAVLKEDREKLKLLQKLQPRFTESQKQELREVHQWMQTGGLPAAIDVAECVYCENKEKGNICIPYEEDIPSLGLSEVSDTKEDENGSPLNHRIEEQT
# Test: Reduction of amplitude effect of PER2 in human U2OS cells harboring Per2-dLuc luciferase reporter gene assessed as effects on circadian rhythms
# How it was run: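 Human osteosarcoma U2OS cells carrying a Per2-dLuc luciferase reporter, treated continuously; circadian luminescence rhythm amplitude followed. 8-point threefold dilution series; EC50 taken as concentration giving 50% of the compound's own maximal response (titrations without plateau give no EC50).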
row,SMILES,pEC50
1,O=S(=O)(C1CCOC1)N(Cc1ccco1)CC(O)Cn1c2ccccc2c2ccccc21 (stereo unspecified),5.93
2,CS(=O)(=O)N(CC(O)Cn1c2ccccc2c2ccccc21)c1ccccc1F (stereo unspecified),5.59
3,CS(=O)(=O)N(CC(O)Cn1c2ccccc2c2ccccc21)C1CC(F)(F)C1 (stereo unspecified),5.90
4,CS(=O)(=O)N(CC(O)Cn1c2ccccc2c2ccccc21)C1CCOCC1 (stereo unspecified),6.09
5,CS(=O)(=O)N(CC(O)Cn1c2ccccc2c2ccccc21)C1CCCCC1 (stereo unspecified),6.27
6,O=S(=O)(C1CCCCC1)N(Cc1ccco1)CC(O)Cn1c2ccccc2c2ccccc21 (stereo unspecified),6.00
7,CN1CCCN(CC(O)Cn2c3ccccc3c3ccccc32)S1(=O)=O (stereo unspecified),6.14
8,CS(=O)(=O)N(Cc1ccccc1)CC(O)Cn1c2ccccc2c2ccccc21 (stereo unspecified),6.09
9,CCN(CC(O)Cn1c2ccccc2c2ccccc21)S(C)(=O)=O (stereo unspecified),6.30
10,CS(=O)(=O)N(CC(O)Cn1c2ccccc2c2ccccc21)c1ccccn1 (stereo unspecified),< 5.00
11,O=S(=O)(c1ccccc1)N(Cc1ccco1)CC(O)Cn1c2ccccc2c2ccccc21 (stereo unspecified),5.96
12,COCCN(CC(O)Cn1c2ccccc2c2ccccc21)S(C)(=O)=O (stereo unspecified),5.99
13,O=S(=O)(C1CC1)N(Cc1ccco1)CC(O)Cn1c2ccccc2c2ccccc21 (stereo unspecified),6.25
14,CS(=O)(=O)N(Cc1ccco1)CC(O)Cn1c2ccccc2c2ccccc21 (stereo unspecified) [N-(3-carbazol-9-yl-2-hydroxypropyl)-N-(furan-2-ylmethyl)methanesulfonamide],6.06
15,CS(=O)(=O)N(CC(O)Cn1c2ccccc2c2ccccc21)C1CCC(F)(F)CC1 (stereo unspecified),6.16
16,CN(CC(O)Cn1c2ccccc2c2ccccc21)S(C)(=O)=O (stereo unspecified),6.11
17,CS(=O)(=O)N(CC(O)Cn1c2ccccc2c2ccccc21)C1COC1 (stereo unspecified),5.45
18,CC(C)N(CC(O)Cn1c2ccccc2c2ccccc21)S(C)(=O)=O (stereo unspecified),6.29
19,CCCS(=O)(=O)N(Cc1ccco1)CC(O)Cn1c2ccccc2c2ccccc21 (stereo unspecified),6.29
20,CS(=O)(=O)N(CC(O)Cn1c2ccccc2c2ccccc21)c1ccc(F)cc1 (stereo unspecified),6.03

# Compounds with a higher pEC50, results first:
row,pEC50,SMILES
1,6.32,CS(=O)(=O)NCC(O)Cn1c2ccccc2c2ccccc21 (stereo unspecified)
2,6.35,CS(=O)(=O)N(CC(O)Cn1c2ccccc2c2ccccc21)C1CC1 (stereo unspecified)
3,6.36,CC(C)S(=O)(=O)N(Cc1ccco1)CC(O)Cn1c2ccccc2c2ccccc21 (stereo unspecified)
4,6.38,O=S(=O)(Cc1ccccc1)N(Cc1ccco1)CC(O)Cn1c2ccccc2c2ccccc21 (stereo unspecified)
5,6.39,CCCN(CC(O)Cn1c2ccccc2c2ccccc21)S(C)(=O)=O (stereo unspecified)
6,6.40,CS(=O)(=O)N(CC(O)Cn1c2ccccc2c2ccccc21)c1cccc(F)c1 (stereo unspecified)
7,6.42,O=S1(=O)NCCCN1CC(O)Cn1c2ccccc2c2ccccc21 (stereo unspecified)
8,6.43,CCCCS(=O)(=O)N(Cc1ccco1)CC(O)Cn1c2ccccc2c2ccccc21 (stereo unspecified)
9,6.44,CC(C)CS(=O)(=O)N(Cc1ccco1)CC(O)Cn1c2ccccc2c2ccccc21 (stereo unspecified)
10,6.51,CS(=O)(=O)N(CC(O)Cn1c2ccccc2c2ccccc21)C1CCCC1 (stereo unspecified)
11,6.54,COCCS(=O)(=O)N(Cc1ccco1)CC(O)Cn1c2ccccc2c2ccccc21 (stereo unspecified)
12,6.57,CS(=O)(=O)N(CC(O)Cn1c2ccccc2c2ccccc21)c1ccccc1 (stereo unspecified)
13,6.71,CCS(=O)(=O)N(Cc1ccco1)CC(O)Cn1c2ccccc2c2ccccc21 (stereo unspecified)
14,6.72,O=S1(=O)CCN1CC(O)Cn1c2ccccc2c2ccccc21 (stereo unspecified)
15,6.75,CC(C)CN(CC(O)Cn1c2ccccc2c2ccccc21)S(C)(=O)=O (stereo unspecified)
16,6.76,O=S1(=O)CCCCN1CC(O)Cn1c2ccccc2c2ccccc21 (stereo unspecified)
17,6.84,O=S1(=O)CCCN1CC(O)Cn1c2ccccc2c2ccccc21 (stereo unspecified)
18,6.88,CN1CCN(CC(O)Cn2c3ccccc3c3ccccc32)S1(=O)=O (stereo unspecified)
19,6.89,CS(=O)(=O)N(CC(O)Cn1c2ccccc2c2ccccc21)C1CCC1 (stereo unspecified)
20,7.14,O=S1(=O)COCCN1CC(O)Cn1c2ccccc2c2ccccc21 (stereo unspecified)
21,7.38,O=S1(=O)NCCN1CC(O)Cn1c2ccccc2c2ccccc21 (stereo unspecified)
